Data on six molecules can be found in ChEMBL document CHEMBL4130469, “C-Methylated Flavonoid Glycosides from Pentarhizidium orientale Rhizomes and Their Inhibitory Effects on the H1N1 Influenza Virus” (J Nat Prod, 2017).

Bounds are passed on as bounds.

A short description of series [1]: Inhibition of neuraminidase activity in H9N2 A/chicken/Korea/01210/2001 infected in MDCK cells using 4-MU-NANA as substrate pretreated for 30 mins followed by substrate addition measured after 2 hrs by fluorescence assay. The series is classed as cell-based, H9N2 subtype. Conditions: Influenza A virus, A/chicken/Korea/01210/2001, MDCK.
A further series deals with Influenza A virus. Kind of series: Antiviral activity against Influenza A virus (A/PR/8/34 (H1N1)) infected in MDCK cells assessed as reduction in virus-induced cytopathic effect after 3 days by MTT assay. Conditions: A/Puerto Rico/8/1934(H1N1), 72 h. It is filed as functional, organism-based. Put shortly:
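MDCK cells grown in DMEM with 10% FBS at 37 °C and 5% CO2, seeded at 1 × 10^5 cells/well, and cultured 24 h. Infected 2 h in DMEM with 0.15 μg/mL trypsin and 5 μg/mL BSA, then given DMEM with 10 μg/mL trypsin and a range of compound concentrations, in triplicate. After 3 days, MTT (2 mg/mL) added for 4 h at 37 °C; formazan dissolved in DMSO, A550 read; EC50.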
A general note: Cytopathic effects are the visible damage that an infection or toxin causes in cultured cells.

Series [2] can be described thus: Cytotoxicity against MDCK cells after 2 days by MTT assay. The series is classed as cell-based, Canis lupus familiaris. Conditions: dog. Put shortly: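 Uninfected MDCK cells seeded at 1 × 10^5 cells/well and grown 24 h. Washed with PBS, then exposed to graded compound concentrations in fresh DMEM, each in triplicate, for 2 days. Viability by MTT (2 mg/mL), 4 h further incubation; CC50.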
(In general: Formazan colour is commonly taken as a measure of viable cells.)

Series [3] has as its target Neuraminidase (Influenza A virus (A/Puerto Rico/8/1934(H1N1)), UniProt P03468). Description: Inhibition of neuraminidase activity in Influenza A virus (A/PR/8/34 (H1N1)) infected in MDCK cells using 4-MU-NANA as substrate pretreated for 30 mins followed by substrate addition measured after 2 hrs by fluorescence assay. It is filed as cell-based.

Chain of Neuraminidase (Influenza A virus (A/Puerto Rico/8/1934(H1N1)), UniProt P03468) (P03468 whole entry): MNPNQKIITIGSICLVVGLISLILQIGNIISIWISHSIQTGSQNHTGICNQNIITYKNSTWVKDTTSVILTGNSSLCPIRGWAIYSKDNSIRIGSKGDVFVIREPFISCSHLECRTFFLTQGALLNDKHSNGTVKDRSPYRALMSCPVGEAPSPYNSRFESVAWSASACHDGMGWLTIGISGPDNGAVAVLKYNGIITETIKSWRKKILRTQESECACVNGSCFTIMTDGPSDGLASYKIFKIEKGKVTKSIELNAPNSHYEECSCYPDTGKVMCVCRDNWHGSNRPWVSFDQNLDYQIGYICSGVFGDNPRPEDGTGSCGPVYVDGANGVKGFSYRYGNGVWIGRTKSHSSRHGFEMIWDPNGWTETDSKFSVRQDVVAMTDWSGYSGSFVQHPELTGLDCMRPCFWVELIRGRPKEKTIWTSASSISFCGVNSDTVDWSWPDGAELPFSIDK

Regarding `Cc1c(O)c(C)c2c(c1O)C(=O)C[C@@H](c1ccccc1O)O2`, the IC50 in series [1] was 24.1 µM; in series [3], 23.9 µM. The EC50 in the series on Influenza A virus turned out to be 22.9 µM. This molecule displayed a CC50 at 48 h in series [2] greater than 100 µM.
As for `COc1ccc(O)c([C@@H]2CC(=O)c3c(O)c(C)c(O)c(C)c3O2)c1`, the IC50 is 24.6 µM in series [1] and 24.5 µM in series [3]. In the series on Influenza A virus, the EC50 was 23 µM. The molecule also came in with a CC50 at 48 h in series [2] greater than 100 µM.
Turning to `COc1ccc([C@@H]2CC(=O)c3c(O)c(C)c(O)c(C)c3O2)cc1`, the IC50 in series [1] stood at 27.2 µM; in series [3], 25.2 µM. The half-maximal effective concentration (EC50) in the series on Influenza A virus was 26.9 µM. This molecule also showed a CC50 at 48 h in series [2] greater than 100 µM.
As for `COc1cc(O)cc([C@@H]2CC(=O)c3c(O)c(C)c(O)c(C)c3O2)c1`, the IC50 stood at 23.1 µM in series [1] and 24.4 µM in series [3]. Moreover, the EC50 in the series with Influenza A virus amounted to 21.4 µM. Moreover, in series [2], the CC50 at 48 h was greater than 100 µM.
For `Cc1c(O)c(C)c2c(c1O)C(=O)C[C@@H](c1ccccc1)O2` [DEMETHOXYMATTEUCINOL], in that order: 31.3 µM, 30.3 µM, 30.7 µM and 77.6 µM.
As for `CCOC(=O)C1=C[C@@H](OC(CC)CC)[C@H](NC(C)=O)[C@@H](N)C1` [OSELTAMIVIR], the half-inhibitory concentration (IC50) in series [1] worked out at 0.0191 µM. Besides, in the series with Influenza A virus, the 50% effective concentration (EC50) came out at 0.6 µM.

As a reminder, the IC50 is the concentration needed to halve the response being measured. The term EC50 denotes the concentration giving half of the maximal effect. A word on the CC50: it is the concentration at which the toxic effect on the cells reaches its halfway point.
